Assays:
Type in all cases: functional
[1] = test system: Staphylococcus aureus; test: Antibacterial activity against Staphylococcus aureus assessed as inhibition of microbial growth incubated for 18 to 22 hrs by broth microdilution method
Outline: (§1)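 Broth microdilution in Mueller-Hinton II broth following NCCLS recommendations; compounds dissolved in DMSO.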

[2] = test system: Staphylococcus warneri; test: Antibacterial activity against Staphylococcus warneri assessed as inhibition of microbial growth incubated for 18 to 22 hrs by broth microdilution method; outline: as §1
[3] = test system: Enterococcus faecalis; test: Antibacterial activity against Streptococcus faecalis assessed as inhibition of microbial growth incubated for 18 to 22 hrs by broth microdilution method; outline: as §1
[4] = test system: Escherichia coli; test: Antibacterial activity against Escherichia coli assessed as inhibition of microbial growth incubated for 18 to 22 hrs by broth microdilution method; outline: as §1
[5] = test system: Proteus mirabilis; test: Antibacterial activity against Proteus mirabilis assessed as inhibition of microbial growth incubated for 18 to 22 hrs by broth microdilution method; outline: as §1
[6] = test system: Enterobacter; test: Antibacterial activity against Enterobacter spp. assessed as inhibition of microbial growth incubated for 18 to 22 hrs by broth microdilution method; outline: as §1
[7] = test system: Klebsiella oxytoca; test: Antibacterial activity against Klebsiella oxytoca assessed as inhibition of microbial growth incubated for 18 to 22 hrs by broth microdilution method; outline: as §1
[8] = test system: Candida albicans; test: Antifungal activity against Candida albicans clinical isolates assessed as inhibition of microbial growth incubated for 24 hrs by broth microdilution method
Outline: (§2)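 Twenty-two clinical Candida isolates (8 C. albicans, 4 C. glabrata, 3 C. tropicalis, 3 C. krusei, 2 C. parapsilosis, 2 C. sake) were identified by colony morphology and biochemistry and subcultured at 35 °C for purity. Compounds were dissolved in DMSO and tested by broth microdilution in Sabouraud dextrose broth per NCCLS/CLSI/EUCAST guidance. Values are geometric mean MIC per species (µg/mL).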

[9] = test system: Nakaseomyces glabratus; test: Antifungal activity against Candida glabrata clinical isolates assessed as inhibition of microbial growth incubated for 24 hrs by broth microdilution method; outline: as §2
[10] = test system: Candida tropicalis; test: Antifungal activity against Candida tropicalis clinical isolates assessed as inhibition of microbial growth incubated for 24 hrs by broth microdilution method; outline: as §2
[11] = test system: Pichia kudriavzevii; test: Antifungal activity against Candida krusei clinical isolates assessed as inhibition of microbial growth incubated for 24 hrs by broth microdilution method; outline: as §2
[12] = test system: Candida parapsilosis; test: Antifungal activity against Candida parapsilosis clinical isolates assessed as inhibition of microbial growth incubated for 24 hrs by broth microdilution method; details: Lodderomyces parapsilosis; outline: as §2
[13] = test system: [Candida] sake; test: Antifungal activity against Candida sake clinical isolates assessed as inhibition of microbial growth incubated for 24 hrs by broth microdilution method; details: Fermentozyma sake; outline: as §2

| SMILES | MIC [1] | MIC [2] | MIC [3] | MIC [4] | MIC [5] | MIC [6] | MIC [7] | MIC [8] | MIC [9] | MIC [10] | MIC [11] | MIC [12] | MIC [13] |
| --- | --- | --- | --- | --- | --- | --- | --- | --- | --- | --- | --- | --- | --- |
| CCC/C(C)=N\N=C1\SCC(=O)N1Cc1ccccc1 | ≥ 256 µg/mL | ≥ 256 µg/mL | ≥ 256 µg/mL | ≥ 256 µg/mL | ≥ 256 µg/mL | ≥ 256 µg/mL | ≥ 256 µg/mL | 8 µg/mL | 2 µg/mL | 8 µg/mL | 16 µg/mL | 8 µg/mL | 32 µg/mL |
| C=CCC/C(C)=N\N=C1\SCC(=O)N1Cc1ccccc1 | ≥ 256 µg/mL | ≥ 256 µg/mL | ≥ 256 µg/mL | ≥ 256 µg/mL | ≥ 256 µg/mL | ≥ 256 µg/mL | ≥ 256 µg/mL | 8 µg/mL | 2 µg/mL | 8 µg/mL | 8 µg/mL | 8 µg/mL | 8 µg/mL |
| C/C(=N/N=C1/SCC(=O)N1Cc1ccccc1)C1CC1 | ≥ 256 µg/mL | ≥ 256 µg/mL | ≥ 256 µg/mL | ≥ 256 µg/mL | ≥ 256 µg/mL | ≥ 256 µg/mL | ≥ 256 µg/mL | 2 µg/mL | 4 µg/mL | 2 µg/mL | 2 µg/mL | 2 µg/mL | 2 µg/mL |
| CC(C)=N/N=C1/SCC(=O)N1Cc1ccccc1 | ≥ 256 µg/mL | ≥ 256 µg/mL | ≥ 256 µg/mL | ≥ 256 µg/mL | ≥ 256 µg/mL | ≥ 256 µg/mL | ≥ 256 µg/mL | 256 µg/mL | 256 µg/mL | 256 µg/mL | 256 µg/mL | 256 µg/mL | 256 µg/mL |
| CCC(CC)=N/N=C1/SCC(=O)N1Cc1ccccc1 | ≥ 256 µg/mL | ≥ 256 µg/mL | ≥ 256 µg/mL | ≥ 256 µg/mL | ≥ 256 µg/mL | ≥ 256 µg/mL | ≥ 256 µg/mL | 32 µg/mL | 2 µg/mL | 32 µg/mL | 8 µg/mL | 8 µg/mL | 8 µg/mL |
| CCC/C(CC)=N\N=C1\SCC(=O)N1Cc1ccccc1 | ≥ 256 µg/mL | ≥ 256 µg/mL | ≥ 256 µg/mL | ≥ 256 µg/mL | ≥ 256 µg/mL | ≥ 256 µg/mL | ≥ 256 µg/mL | 4 µg/mL | 4 µg/mL | 4 µg/mL | 4 µg/mL | 8 µg/mL | 8 µg/mL |
| CC1CCC/C1=N/N=C1/SCC(=O)N1Cc1ccccc1 (stereo not given) | ≥ 256 µg/mL | ≥ 256 µg/mL | ≥ 256 µg/mL | ≥ 256 µg/mL | ≥ 256 µg/mL | ≥ 256 µg/mL | ≥ 256 µg/mL | 8 µg/mL | 8 µg/mL | 8 µg/mL | 4 µg/mL | 4 µg/mL | 4 µg/mL |
| CC1CCC(=N/N=C2/SCC(=O)N2Cc2ccccc2)CC1 (stereo not given) | ≥ 256 µg/mL | ≥ 256 µg/mL | ≥ 256 µg/mL | ≥ 256 µg/mL | ≥ 256 µg/mL | ≥ 256 µg/mL | ≥ 256 µg/mL | 8 µg/mL | 8 µg/mL | 16 µg/mL | 16 µg/mL | 16 µg/mL | 16 µg/mL |
| C/C(CC(C)C)=N/N=C1/SCC(=O)N1Cc1ccccc1 | ≥ 256 µg/mL | ≥ 256 µg/mL | ≥ 256 µg/mL | ≥ 256 µg/mL | ≥ 256 µg/mL | ≥ 256 µg/mL | ≥ 256 µg/mL | 8 µg/mL | 8 µg/mL | 16 µg/mL | 16 µg/mL | 16 µg/mL | 16 µg/mL |
| CC1CCCC/C1=N/N=C1/SCC(=O)N1Cc1ccccc1 (stereo not given) | ≥ 256 µg/mL | ≥ 256 µg/mL | ≥ 256 µg/mL | ≥ 256 µg/mL | ≥ 256 µg/mL | ≥ 256 µg/mL | ≥ 256 µg/mL | 16 µg/mL | 2 µg/mL | 32 µg/mL | 16 µg/mL | 4 µg/mL | 16 µg/mL |
| CCCC/C(CC)=N\N=C1\SCC(=O)N1Cc1ccccc1 | ≥ 256 µg/mL | ≥ 256 µg/mL | ≥ 256 µg/mL | ≥ 256 µg/mL | ≥ 256 µg/mL | ≥ 256 µg/mL | ≥ 256 µg/mL | 128 µg/mL | 32 µg/mL | 16 µg/mL | 4 µg/mL | 8 µg/mL | 4 µg/mL |
| CC/C(C)=N\N=C1\SCC(=O)N1Cc1ccccc1 | ≥ 256 µg/mL | ≥ 256 µg/mL | ≥ 256 µg/mL | ≥ 256 µg/mL | ≥ 256 µg/mL | ≥ 256 µg/mL | ≥ 256 µg/mL | 8 µg/mL | 16 µg/mL | 8 µg/mL | 16 µg/mL | 8 µg/mL | 32 µg/mL |
| CCCCCC/C(C)=N\N=C1\SCC(=O)N1Cc1ccccc1 | ≥ 256 µg/mL | ≥ 256 µg/mL | ≥ 256 µg/mL | ≥ 256 µg/mL | ≥ 256 µg/mL | ≥ 256 µg/mL | ≥ 256 µg/mL | 8 µg/mL | 8 µg/mL | 16 µg/mL | 16 µg/mL | 16 µg/mL | 16 µg/mL |
| CCCCC/C(C)=N\N=C1\SCC(=O)N1Cc1ccccc1 | ≥ 256 µg/mL | ≥ 256 µg/mL | ≥ 256 µg/mL | ≥ 256 µg/mL | ≥ 256 µg/mL | ≥ 256 µg/mL | ≥ 256 µg/mL | 8 µg/mL | 8 µg/mL | 16 µg/mL | 16 µg/mL | 16 µg/mL | 16 µg/mL |
| O=C1CS/C(=N/N=C2CCCC2)N1Cc1ccccc1 | ≥ 256 µg/mL | ≥ 256 µg/mL | ≥ 256 µg/mL | ≥ 256 µg/mL | ≥ 256 µg/mL | ≥ 256 µg/mL | ≥ 256 µg/mL | 8 µg/mL | 8 µg/mL | 16 µg/mL | 16 µg/mL | 16 µg/mL | 16 µg/mL |
| CC(C)=C/C(C)=N\N=C1\SCC(=O)N1Cc1ccccc1 | ≥ 256 µg/mL | ≥ 256 µg/mL | ≥ 256 µg/mL | ≥ 256 µg/mL | ≥ 256 µg/mL | ≥ 256 µg/mL | ≥ 256 µg/mL | 128 µg/mL | 2 µg/mL | 128 µg/mL | 8 µg/mL | 8 µg/mL | 8 µg/mL |
| CCCC/C(C)=N\N=C1\SCC(=O)N1Cc1ccccc1 | ≥ 256 µg/mL | ≥ 256 µg/mL | ≥ 256 µg/mL | ≥ 256 µg/mL | ≥ 256 µg/mL | ≥ 256 µg/mL | ≥ 256 µg/mL | 2 µg/mL | 2 µg/mL | 2 µg/mL | 2 µg/mL | 2 µg/mL | 4 µg/mL |
| O=C1CS/C(=N/N=C2CCCCCC2)N1Cc1ccccc1 | ≥ 256 µg/mL | ≥ 256 µg/mL | ≥ 256 µg/mL | ≥ 256 µg/mL | ≥ 256 µg/mL | ≥ 256 µg/mL | ≥ 256 µg/mL | 256 µg/mL | 256 µg/mL | 256 µg/mL | 256 µg/mL | 256 µg/mL | 256 µg/mL |
| CC1CC/C(=N/N=C2/SCC(=O)N2Cc2ccccc2)C1 (stereo not given) | ≥ 256 µg/mL | ≥ 256 µg/mL | ≥ 256 µg/mL | ≥ 256 µg/mL | ≥ 256 µg/mL | ≥ 256 µg/mL | ≥ 256 µg/mL | 256 µg/mL | 256 µg/mL | 256 µg/mL | 256 µg/mL | 256 µg/mL | 256 µg/mL |
| CC1CCC/C(=N/N=C2/SCC(=O)N2Cc2ccccc2)C1 (stereo not given) | ≥ 256 µg/mL | ≥ 256 µg/mL | ≥ 256 µg/mL | ≥ 256 µg/mL | ≥ 256 µg/mL | ≥ 256 µg/mL | ≥ 256 µg/mL | 8 µg/mL | 8 µg/mL | 8 µg/mL | 4 µg/mL | 4 µg/mL | 4 µg/mL |
| C[C@@H]1[C@H](O)[C@@H](C)/C=C/C=C/C=C/C=C/C=C/C=C/C=C/[C@H](O[C@@H]2O[C@H](C)[C@@H](O)[C@H](N)[C@@H]2O)C[C@@H]2O[C@](O)(C[C@@H](O)C[C@@H](O)[C@H](O)CC[C@@H](O)C[C@@H](O)CC(=O)O[C@H]1C)C[C@H](O)[C@H]2C(=O)O [AMPHOTERICIN B] | – | – | – | – | – | – | – | 4 µg/mL | 4 µg/mL | 2 µg/mL | 4 µg/mL | 2 µg/mL | 2 µg/mL |
| OC(Cn1cncn1)(Cn1cncn1)c1ccc(F)cc1F [FLUCONAZOLE] | – | – | – | – | – | – | – | 2 µg/mL | 2 µg/mL | 2 µg/mL | 2 µg/mL | 2 µg/mL | 2 µg/mL |
| CC(=O)N1CCN(c2ccc(OCC3COC(Cn4ccnc4)(c4ccc(Cl)cc4Cl)O3)cc2)CC1 (stereo not given) [KETOCONAZOLE] | – | – | – | – | – | – | – | 2 µg/mL | 2 µg/mL | 2 µg/mL | 4 µg/mL | 2 µg/mL | 4 µg/mL |
| Clc1ccc(COC(Cn2ccnc2)c2ccc(Cl)cc2Cl)c(Cl)c1 (stereo not given) [MICONAZOLE] | – | – | – | – | – | – | – | 2 µg/mL | 4 µg/mL | 2 µg/mL | 4 µg/mL | 4 µg/mL | 2 µg/mL |
| Clc1ccc(C(Cn2ccnc2)OCc2ccsc2Cl)c(Cl)c1 (stereo not given) [TIOCONAZOLE] | – | – | – | – | – | – | – | 8 µg/mL | 4 µg/mL | 8 µg/mL | 8 µg/mL | 8 µg/mL | 4 µg/mL |

— ChEMBL document CHEMBL4190362, “Synthesis, biological evaluation and quantitative structure-active relationships of 1,3-thiazolidin-4-one derivatives. A promising chemical scaffold endowed with high antifungal potency and low cytotoxicity” (Eur J Med Chem, 2017)
